A selection: hits, their analogues and other compounds. The true share with any hit is near 1.8%.
FLuc inhib CS – inhibits firefly luciferase, flagging false hits in luciferase inhibition screens; ATPLite firefly luciferase biochemical luminescence, 10 min; inhibition, % at 10 µM; AID 1006; 200,000 compounds, 1.5% hits;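 active = inhibition above about 50% when tested at 10 µM, limit read from the data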
Target sequence (P08659 whole entry, looked up): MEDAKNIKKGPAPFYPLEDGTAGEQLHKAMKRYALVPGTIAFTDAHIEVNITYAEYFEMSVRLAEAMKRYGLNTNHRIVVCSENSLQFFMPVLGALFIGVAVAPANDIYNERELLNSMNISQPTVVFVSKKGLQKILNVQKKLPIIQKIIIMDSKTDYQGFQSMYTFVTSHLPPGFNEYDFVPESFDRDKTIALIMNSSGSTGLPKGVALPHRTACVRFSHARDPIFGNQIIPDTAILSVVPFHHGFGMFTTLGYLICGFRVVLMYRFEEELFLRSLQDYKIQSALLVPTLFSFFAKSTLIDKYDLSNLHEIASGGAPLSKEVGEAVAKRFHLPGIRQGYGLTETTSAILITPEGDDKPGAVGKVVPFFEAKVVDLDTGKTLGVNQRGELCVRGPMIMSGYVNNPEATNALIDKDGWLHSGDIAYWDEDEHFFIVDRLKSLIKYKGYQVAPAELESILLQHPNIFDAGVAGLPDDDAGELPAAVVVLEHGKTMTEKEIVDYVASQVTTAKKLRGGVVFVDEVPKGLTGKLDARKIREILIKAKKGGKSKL
FLuc act counter – firefly luciferase counter-screen for stimulation assays; P08659; ATPlite luciferase biochemical, luminescence, 10 min; 0 = ATP-free wells, 1 = DMSO control; activation factor at 10 µM; 200,000 tested, under 10 active; AID 1027;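 active = luciferase activation factor, scaled between plate controls, of at least 2 with compound at 10 µM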
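Material: luciferase plus luciferin reagent, cell-free. Medium: PBS buffer for ATP. Also added: ATP substrate, dispensed from a 10.24 µM working solution in PBS. Doses: test compounds dosed from 2 mM stocks in 100% DMSO. Incubation: 10 min post-reagent at room temperature. Technique: light output (luminescence). Read-out basis: luminescence gain marking luciferase activators.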
PPC-1+TRAIL kill – kills PPC-1 cancer cells in the presence of TRAIL | cell killing (% activity), % at 4 µM or 5 µM | 220,000 compounds, 0.41% hits | AID 1443 | PPC-1 cells + TRAIL, ATPLite viability luminescence;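 active = cell killing above 50% in the first pass at 4 µM, then a duplicate retest at 5 µM averaging 50% or more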
beta cell repl – MIN6 beta-cell proliferation induction. MIN6 cells proliferation, ATPlite luminescence, 48 h; cells starved in 0.2% serum; 100% = growth in 10% serum. proliferation, % at 10 µM. 330,000 compounds, 0.29% hits;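 active = compounds whose signal lies at least 3.5 SD above the mean of all wells on their plate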
TRAIL sens C8 – caspase-8 TRAIL sensitization; NB7+C8 cells + TRAIL, ATPlite viability luminescence; inhibition (viability loss, TRAIL sensitization), % at 10 µM; 360,000 compounds, 1% hits; AID 624354;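 active = compounds causing at least 50% loss of cell viability in the single-dose screen, relative to plate controls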
hiPSC survival – increases survival of single human iPS cells; hiPSC single-cell survival, ATPlite luminescence; 100% = ROCK inhibitor wells, 0% = DMSO; 360,000 compounds, 0.044% hits; survival enhancement, % at 20 µM; in the data active = survival enhancement above about 18%;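 note: cells exposed to compounds for 16 hours before the ATP read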
Of the large screens only hits and unclear results are named; the others gave an inactive call.

Cc1ccccc1C(=O)N/N=C/c1ccccn1	FLuc inhib CS 54.3
Cc1cc(C)cc(C(=O)Nc2nc3ccccc3[nH]2)c1	TRAIL sens C8 50 (no result: FLuc inhib CS, FLuc act counter, PPC-1+TRAIL kill)
COc1ccc(C(=O)Nc2nc3ccccc3[nH]2)cc1OC	none
Cn1ccc(C(=O)N/N=C/c2cccnc2)n1	none (no result: FLuc inhib CS, FLuc act counter, PPC-1+TRAIL kill)
CCN(CC)S(=O)(=O)c1cc(C(=O)Nc2ccccc2C(=O)O)ccc1OC	FLuc inhib CS 59
O=C(Nc1cc(Cl)ccc1-n1cncn1)c1ccc([N+](=O)[O-])o1	none (no result: FLuc inhib CS, FLuc act counter, PPC-1+TRAIL kill)
O=C(Nc1ccc(Cn2ccnc2)cc1)c1cccc(C(F)(F)F)c1	none (no result: FLuc inhib CS, FLuc act counter, PPC-1+TRAIL kill)
Cc1cc(C)cc(NC(=S)Nc2cccc3cnccc23)c1	none
CCOC(=O)/C(=C\c1ccc(OC(F)F)cc1)C1=Nn2c(nnc2-c2ccc(Cl)cc2)SC1	TRAIL sens C8 94 (no result: beta cell repl)
Cc1ccc(Nc2nc(N)c3ccccc3n2)cc1Cl	TRAIL sens C8 69 (no result: FLuc inhib CS, FLuc act counter, PPC-1+TRAIL kill)
CCOc1ccc(Nc2nc(N)c3ccccc3n2)cc1	TRAIL sens C8 86 (no result: FLuc inhib CS, FLuc act counter, PPC-1+TRAIL kill)
CC(C)c1ccc(/C=N\NC(=O)c2ccc(Cn3cccn3)o2)cc1	FLuc inhib CS 72
CN(C)C(=O)C1C2NC(=S)N(c3ccccc3)C1(C)Oc1ccccc12 (centres undefined)	none
O=C1NC(c2cccc(Br)c2)=N/C1=C\c1ccco1	none
CC(C)c1ccc(/C=c2\sc3n(c2=O)C(N)=C(C#N)C(c2ccc(C(C)C)cc2)C=3C(N)=O)cc1 (centres undefined)	TRAIL sens C8 62.8 (no result: FLuc inhib CS, FLuc act counter, PPC-1+TRAIL kill, beta cell repl)
CCOC(=O)[C@]12CCCC=C1N(Cc1cccc3ccccc13)C(=O)[C@H](CC(=O)NCCc1ccccc1OC)C2	none (no result: FLuc inhib CS, FLuc act counter, PPC-1+TRAIL kill, beta cell repl)
O=C(Nc1nc2ccccc2[nH]1)c1ccccc1OC(F)F	TRAIL sens C8 68.8 (no result: FLuc inhib CS, FLuc act counter, PPC-1+TRAIL kill)
COc1ccc(/C=C/C(=O)c2ccc(OC)cc2OC)cc1	none
O=C(CCS(=O)(=O)c1ccccc1)Nc1cccc(-c2nc3ccccc3s2)c1	TRAIL sens C8 54
Nc1nc(N)c2cc(S(=O)(=O)c3cccc(C(F)(F)F)c3)ccc2n1	TRAIL sens C8 73 (no result: FLuc inhib CS, FLuc act counter, PPC-1+TRAIL kill, beta cell repl)
CCCSc1ccc2nc(-c3ccccc3)cn2c1	FLuc inhib CS 95, PPC-1+TRAIL kill 85, TRAIL sens C8 92
COc1cc(OC)cc(C(=O)Nc2nc3ccccc3[nH]2)c1	TRAIL sens C8 53
Cc1cc(Cl)n2c(nc3cc(F)c(F)cc32)c1C#N	TRAIL sens C8 74 (no result: beta cell repl)
O=C1c2ccccc2S(=O)(=O)N1CC1CC(c2ccc(Cl)cc2)=NO1 (centres undefined)	FLuc inhib CS 50
O=C(Nc1nc2ccccc2[nH]1)c1ccccc1[N+](=O)[O-]	none
CCOC1=C2[C@@H](CN(S(=O)(=O)c3ccc(C)cc3)[C@H]2c2ccccc2F)[C@H]2C(=O)N(C3CCCCC3)C(=O)[C@H]2C1	none (no result: FLuc inhib CS, FLuc act counter, PPC-1+TRAIL kill, beta cell repl)
CN(C)c1ncnc2c1ncn2[C@H]1CN(Cc2ccc3c(c2)OCO3)C[C@@H](CO)O1	none (no result: FLuc inhib CS, FLuc act counter, PPC-1+TRAIL kill, beta cell repl)
O=C(Nc1ncc(Cc2ccccc2)s1)c1cccs1	TRAIL sens C8 51
Cn1c(=O)cc(OCCCC(=O)Nc2cccc(Cl)c2)c2ccccc21	hiPSC survival 21 (no result: FLuc inhib CS, FLuc act counter, PPC-1+TRAIL kill, beta cell repl)
COC(=O)c1ccc(NC(=O)CS(=O)(=O)c2ccccc2)cc1	none (no result: FLuc inhib CS, FLuc act counter, PPC-1+TRAIL kill)
COc1ccc(C(=O)NN(C)c2nc(-c3ccccc3)nnc2C(F)(F)F)cc1	none
COC(=O)c1c(C)oc(C)c1S(=O)(=O)NC(C)(C)C	none (no result: FLuc inhib CS, FLuc act counter)
Cc1ccc(CN=c2c([N+](=O)[O-])nn(-c3cccc(C)c3)n2O)cc1	TRAIL sens C8 49
COc1cccc(CN(C)C(=O)CNC(=O)c2ccc3c(c2)OCO3)c1OC	none (no result: FLuc inhib CS, FLuc act counter, PPC-1+TRAIL kill)
c1ccc(CNc2nc(-c3ccccn3)nc3ccccc23)cc1	none (no result: FLuc inhib CS, FLuc act counter, PPC-1+TRAIL kill)
Cc1ccc(S(=O)(=O)Nc2ccccc2C(=O)Nc2nc(-c3ccc(F)cc3)cs2)cc1	TRAIL sens C8 53
CN(C(=O)CSc1nnc(Nc2ccccc2)s1)c1c(N)n(Cc2ccccc2)c(=O)[nH]c1=O	none
CCOC(=O)N1CCN(C(=O)CSc2ccc(-c3ccc(OC)cc3)nn2)CC1	FLuc inhib CS 58
COc1cc(/C=N/NC(=O)Cc2csc(N3CCOCC3)n2)cc(OC)c1O	FLuc inhib CS 59.6
Nc1ccc(Cn2ccc3c4c(N)nc(N)nc4ccc32)cc1	TRAIL sens C8 73.9 (no result: FLuc inhib CS, FLuc act counter, PPC-1+TRAIL kill, beta cell repl)
COc1ccc(-c2nc(SCC(=O)Nc3cccc(S(N)(=O)=O)c3)n[nH]2)cc1	TRAIL sens C8 61.6 (no result: FLuc inhib CS, FLuc act counter, PPC-1+TRAIL kill)
CCN(Cc1ccncc1)C(=O)c1cc(Br)cc(Br)c1O	none
O=C(Nc1cccc(S(=O)(=O)NCc2ccco2)c1)c1cccc(Cl)c1	none (no result: FLuc inhib CS, FLuc act counter, PPC-1+TRAIL kill)

Assay outcomes as filed in PubChem.
